Active and inactive are the calls of the source.
Legend:
[1] = target: T1, Adrenergic receptor alpha-1 (Rattus norvegicus, UniProt P15823+P23944+P43140); assay: Displacement of [3H]prazosin from alpha1 adrenergic receptor in rat cerebral cortex by liquid scintillation counting; format: tissue-based
T1 sequence (P15823 whole entry): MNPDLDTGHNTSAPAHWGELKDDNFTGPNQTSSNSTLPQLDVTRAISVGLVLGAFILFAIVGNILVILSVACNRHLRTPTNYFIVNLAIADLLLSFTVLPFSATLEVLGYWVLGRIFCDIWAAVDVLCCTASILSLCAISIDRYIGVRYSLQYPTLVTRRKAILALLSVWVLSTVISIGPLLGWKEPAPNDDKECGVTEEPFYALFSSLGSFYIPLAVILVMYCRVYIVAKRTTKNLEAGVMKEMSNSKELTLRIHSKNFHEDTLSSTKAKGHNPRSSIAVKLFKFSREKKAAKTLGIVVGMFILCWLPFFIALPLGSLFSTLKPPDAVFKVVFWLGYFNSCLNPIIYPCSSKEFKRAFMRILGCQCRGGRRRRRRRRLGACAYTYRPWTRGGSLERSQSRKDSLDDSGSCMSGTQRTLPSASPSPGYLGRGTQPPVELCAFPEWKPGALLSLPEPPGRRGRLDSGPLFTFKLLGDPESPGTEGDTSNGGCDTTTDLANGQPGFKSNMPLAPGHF
T1 sequence (P23944 whole entry): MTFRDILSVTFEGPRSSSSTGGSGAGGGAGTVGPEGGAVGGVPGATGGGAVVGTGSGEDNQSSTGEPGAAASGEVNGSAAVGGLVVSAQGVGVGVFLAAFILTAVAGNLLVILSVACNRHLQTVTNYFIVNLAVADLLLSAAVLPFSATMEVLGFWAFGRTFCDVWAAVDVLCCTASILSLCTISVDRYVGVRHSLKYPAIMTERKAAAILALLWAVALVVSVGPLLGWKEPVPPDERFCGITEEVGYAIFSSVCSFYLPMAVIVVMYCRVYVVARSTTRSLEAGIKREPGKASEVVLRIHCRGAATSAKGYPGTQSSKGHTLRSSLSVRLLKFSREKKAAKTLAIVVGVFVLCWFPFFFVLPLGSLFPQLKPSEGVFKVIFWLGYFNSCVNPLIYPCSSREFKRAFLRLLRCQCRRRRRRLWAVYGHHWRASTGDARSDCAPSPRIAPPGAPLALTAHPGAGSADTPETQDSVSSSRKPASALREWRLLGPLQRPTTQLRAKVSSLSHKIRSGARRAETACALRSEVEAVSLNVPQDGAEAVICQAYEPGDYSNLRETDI
T1 sequence (P43140 whole entry): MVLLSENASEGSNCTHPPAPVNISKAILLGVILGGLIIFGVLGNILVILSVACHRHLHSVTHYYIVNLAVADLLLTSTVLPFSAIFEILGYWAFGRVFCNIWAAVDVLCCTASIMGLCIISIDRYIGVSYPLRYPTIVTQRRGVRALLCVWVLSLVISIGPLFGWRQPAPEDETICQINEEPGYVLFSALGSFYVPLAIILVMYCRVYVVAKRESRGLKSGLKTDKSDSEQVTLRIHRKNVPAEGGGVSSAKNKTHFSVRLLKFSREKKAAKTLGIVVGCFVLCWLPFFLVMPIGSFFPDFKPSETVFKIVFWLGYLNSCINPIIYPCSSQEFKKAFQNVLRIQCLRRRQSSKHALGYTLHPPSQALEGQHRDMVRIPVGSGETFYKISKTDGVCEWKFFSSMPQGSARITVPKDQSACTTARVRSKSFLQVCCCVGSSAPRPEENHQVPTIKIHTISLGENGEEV
How it was run: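 Rat cerebral cortex was homogenized in ice-cold 50 mM Tris–HCl pH 7.6, centrifuged 20 000 × g for 20 min at 0–4 °C, and washed once more. Membranes were incubated with [3H]prazosin 0.2 nM and seven to eight compound concentrations (10^-11–10^-4 M), with phentolamine defining nonspecific binding. Bound ligand was filtered on glass fiber and counted by liquid scintillation. Runs were in duplicate, and Ki was calculated by Cheng–Prusoff.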

Rattus norvegicus [2] = assay: Antiarrhythmic activity against adrenaline-induced arrhythmia in iv dosed rat assessed as inhibition of cardiac rhythm disturbance administered 15 mins before adrenaline challenge; format: functional; conditions: Heart
How it was run: (§1)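 Rats anaesthetized with thiopental 60 mg/kg ip received the compound i.v. 15 min before an i.v. adrenaline challenge. Rhythm disturbances were recorded for 15 min after adrenaline. Activity was defined as absence of premature beats and inhibition of disturbances versus controls. ED50 values, with confidence limits, were derived by Litchfield–Wilcoxon from three groups of six animals.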

Rattus norvegicus [3] = assay: Antiarrhythmic activity against adrenaline-induced arrhythmia in iv dosed rat assessed as reduction in mortality rate administered 15 mins before adrenaline challenge; format: functional, organism-based; conditions: Heart; how it was run: as §1
Rattus norvegicus [4] = assay: Antiarrhythmic activity against adrenaline-induced arrhythmia in iv dosed rat assessed as reduction in supraventricular extrasystole administered 15 mins before adrenaline challenge; format: functional, organism-based; conditions: Heart; how it was run: as §1
Rattus norvegicus [5] = assay: Antiarrhythmic activity against adrenaline-induced arrhythmia in iv dosed rat assessed as reduction in ventricular extrasystole administered 15 mins before adrenaline challenge; format: functional, organism-based; conditions: Heart; how it was run: as §1
Rattus norvegicus [6] = assay: Antiarrhythmic activity against adrenaline-induced arrhythmia in iv dosed rat assessed as reduction in bigeminy administered 15 mins before adrenaline challenge; format: functional, organism-based; conditions: Heart; how it was run: as §1
Rattus norvegicus [7] = organism: Rattus norvegicus; assay: Hypotensive activity in Wistar rat assessed as reduction in epinephrine-induced systolic blood pressure response; format: functional, organism-based; conditions: Artery
How it was run: (§2)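 In anaesthetized rats, pressor responses were evoked by i.v. epinephrine, norepinephrine or methoxamine. Blood pressure was recorded through a heparin-saline-filled cannula in the carotid artery.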

Rattus norvegicus [8] = organism: Rattus norvegicus; assay: Hypotensive activity in Wistar rat assessed as reduction in norepinephrine-induced systolic blood pressure response; format: functional, organism-based; conditions: Artery; how it was run: as §2
Rattus norvegicus [9] = organism: Rattus norvegicus; assay: Hypotensive activity in Wistar rat assessed as reduction in methoxamine-induced systolic blood pressure response; format: functional, organism-based; conditions: Artery; how it was run: as §2
Rattus norvegicus [10] = assay: Antiarrhythmic activity against adrenaline-induced arrhythmia in rat assessed as reduction in reflex bradycardia at 5 mg/kg, iv administered 15 mins before adrenaline challenge; format: functional, organism-based; design: dose 5 mg/kg; conditions: Heart
How it was run: (§3)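 Rats anaesthetized with thiopental 60 mg/kg ip were dosed i.v. 15 min before an i.v. adrenaline challenge. Cardiac rhythm disturbances (bradycardia, extrasystoles, bigeminy, blocks) were recorded for 15 min after adrenaline and compared with controls.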

Rattus norvegicus [11] = assay: Antiarrhythmic activity against adrenaline-induced arrhythmia in rat assessed as reduction in supraventricular extrasystole at 5 mg/kg, iv administered 15 mins before adrenaline challenge; format: functional, organism-based; design: dose 5 mg/kg; conditions: Heart; how it was run: as §3
Rattus norvegicus [12] = assay: Antiarrhythmic activity against adrenaline-induced arrhythmia in rat assessed as reduction in ventricular extrasystole at 5 mg/kg, iv administered 15 mins before adrenaline challenge; format: functional, organism-based; design: dose 5 mg/kg; conditions: Heart; how it was run: as §3
Rattus norvegicus [13] = assay: Antiarrhythmic activity against adrenaline-induced arrhythmia in rat assessed as reduction in bigeminy at 5 mg/kg, iv administered 15 mins before adrenaline challenge; format: functional, organism-based; design: dose 5 mg/kg; conditions: Heart; how it was run: as §3
Rattus norvegicus [14] = assay: Antiarrhythmic activity against adrenaline-induced arrhythmia in rat assessed as reduction in cardiac block at 5 mg/kg, iv administered 15 mins before adrenaline challenge; format: functional, organism-based; design: dose 5 mg/kg; conditions: Heart; how it was run: as §3
Rattus norvegicus [15] = assay: Hypotensive activity in Wistar rat assessed as reduction in epinephrine-induced blood pressure response at 5 mg/kg; format: functional, organism-based; design: dose 5 mg/kg; how it was run: as §2
Rattus norvegicus [16] = assay: Hypotensive activity in Wistar rat assessed as reduction in norepinephrine-induced blood pressure response at 5 mg/kg; format: functional, organism-based; design: dose 5 mg/kg; how it was run: as §2
Rattus norvegicus [17] = assay: Hypotensive activity in Wistar rat assessed as reduction in methoxamine-induced pressure response at 5 mg/kg; format: functional, organism-based; design: dose 5 mg/kg; how it was run: as §2
Rattus norvegicus [18] = assay: Hypotensive activity in normotensive Wistar rat assessed as diastolic blood pressure at 2.5 mg/kg, iv after 20 mins (Rvb=107.2 +/- 7.3 mmHg); format: functional, Artery

For `Cl.Cl.O=C1N(CC(O)CN2CCN(c3ccccc3C(F)(F)F)CC2)CCC1(c1ccccc1)c1ccccc1` (centres undefined), the pKi [1] was 5.89, the ED50 (Rattus norvegicus [2]) was 3.9 mg/kg and the Activity (Rattus norvegicus [3]) was “Active”. The Activity (Rattus norvegicus [4]) was “Active”, the Activity (Rattus norvegicus [5]) was “Active” and the Activity (Rattus norvegicus [6]) was “Active”. The Activity (Rattus norvegicus [7]) was “inactive”, the Activity (Rattus norvegicus [8]) was “inactive” and the Activity (Rattus norvegicus [9]) was “inactive”.

In the case of `Cc1ccccc1N1CCN(CC(O)CN2CCC(c3ccccc3)(c3ccccc3)C2=O)CC1.Cl.Cl` (centres undefined), the pKi [1] is reported as 6.69, the ED50 (Rattus norvegicus [2]) is reported as 1.4 mg/kg and the Activity (Rattus norvegicus [10]) is reported as “Active”. For the same molecule, the Activity (Rattus norvegicus [11]) was “Active”, the Activity (Rattus norvegicus [12]) was “Active” and the Activity (Rattus norvegicus [13]) was “Active”. The Activity (Rattus norvegicus [14]) was “Active”, the Activity (Rattus norvegicus [15]) was “Active” and the Activity (Rattus norvegicus [16]) was “Active”. For the same molecule, the Activity (Rattus norvegicus [17]) was “Active” and the Activity (Rattus norvegicus [3]) was “Active”.

In the case of `COc1ccccc1N1CCN(CC(O)CN2CCC(c3ccccc3)(c3ccccc3)C2=O)CC1.Cl.Cl` (centres undefined), the pKi [1] is reported as 6.8, the ED50 (Rattus norvegicus [2]) is reported as 2.05 mg/kg and the Activity (Rattus norvegicus [15]) is reported as “Active”. The Activity (Rattus norvegicus [16]) was “Active”, the Activity (Rattus norvegicus [17]) was “Active” and the Activity (Rattus norvegicus [3]) was “Active”. The Activity (Rattus norvegicus [4]) was “Active”, the Activity (Rattus norvegicus [5]) was “Active” and the Activity (Rattus norvegicus [6]) was “Active”.

For `COc1ccc(N2CCN(CC(O)CN3CCC(c4ccccc4)(c4ccccc4)C3=O)CC2)cc1.Cl.Cl` (centres undefined), the pKi [1] was 5.36, the Activity (Rattus norvegicus [18]) was 89.8 mmHg and the Activity (Rattus norvegicus [7]) was “inactive”. The Activity (Rattus norvegicus [8]) was “inactive” and the Activity (Rattus norvegicus [9]) was “inactive”.

With `CCOc1ccccc1N1CCN(CC(O)CN2CCC(c3ccccc3)(c3ccccc3)C2=O)CC1.Cl.Cl` (centres undefined) the pKi [1] was 7.28, the ED50 (Rattus norvegicus [2]) was 1.1 mg/kg and the Activity (Rattus norvegicus [10]) was “Active”. For the same molecule, the Activity (Rattus norvegicus [11]) was “Active”, the Activity (Rattus norvegicus [12]) was “Active” and the Activity (Rattus norvegicus [13]) was “Active”. The Activity (Rattus norvegicus [14]) was “Active”, the Activity (Rattus norvegicus [15]) was “Active” and the Activity (Rattus norvegicus [16]) was “Active”. For the same molecule, the Activity (Rattus norvegicus [17]) was “Active” and the Activity (Rattus norvegicus [3]) was “Active”.

With `Cl.Cl.O=C1N(CC(O)CN2CCN(c3ccccc3)CC2)CCC1(c1ccccc1)c1ccccc1` (centres undefined) the pKi [1] was 6.74, the ED50 (Rattus norvegicus [2]) was 1.9 mg/kg and the Activity (Rattus norvegicus [15]) was “Active”. The Activity (Rattus norvegicus [16]) was “Active”, the Activity (Rattus norvegicus [17]) was “Active” and the Activity (Rattus norvegicus [3]) was “Active”. For the same molecule, the Activity (Rattus norvegicus [4]) was “Active”, the Activity (Rattus norvegicus [5]) was “Active” and the Activity (Rattus norvegicus [6]) was “Active”.

Source: ChEMBL document CHEMBL1154048, “Design, synthesis and pharmacological evaluation of new 1-[3-(4-arylpiperazin-1-yl)-2-hydroxy-propyl]-3,3-diphenylpyrrolidin-2-one derivatives with antiarrhythmic, antihypertensive, and alpha-adrenolytic activity” (Eur J Med Chem, 2009)
